The values below come from ChEMBL document CHEMBL4622968, “Discovery of [1,2,4]triazolo[4,3-a]pyridines as potent Smoothened inhibitors targeting the Hedgehog pathway with improved antitumor activity in vivo” (Bioorg Med Chem, 2020).

The test system of test [1] is T47D. The experiment in a line: Antiproliferation activity against human T47D cells assessed as reduction in cell viability incubated for 72 hr by MTT assay. Format: functional, cell-based. Summed up: (§1)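 MTT assay. Cells were plated overnight and exposed to a range of concentrations for 72 h. MTT was then added for 4 h and absorbance read at 570 nm. Inhibition% = [(control − compound)/(control − blank)] × 100. IC50 was fitted from the curves. Mean ± S.D. of 3–5 separate experiments. RPMI 1640 + 10% FBS; MCF10A in DMEM/F12 with 5% horse serum, EGF, hydrocortisone, insulin and cholera toxin.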

A short description of test [2]: Inhibition of hedgehog pathway in mouse NIH/3T3 cells harboring GRE-Luc assessed as inhibition of SAG-induced Hh signaling pathway by dual luciferase reporter gene assay. To be noted: NIH3T3. Type of test: cell-based. Summed up:
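NIH3T3 cells co-transfected with 8×3' Gli-BS-delta51-Luc II firefly reporter and pRL-TK Renilla plasmid; after 24 h treated with compounds plus SAG (pathway activator). Gli luciferase normalized to Renilla (dual-luciferase read-out); IC50 = concentration halving normalized signal; mean ± S.D. of 3–5 separate experiments.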

Test [3] has as its system MDA-MB-468. In words: Antiproliferation activity against human MDA-MB-468 cells assessed as reduction in cell viability incubated for 72 hr by MTT assay. Type of test: functional, cell-based. To be noted: MDA-MB-468, 72 h. Summed up:
as §1

Test [4] deals with MDA-MB-231. In words: Antiproliferation activity against human MDA-MB-231 cells assessed as reduction in cell viability incubated for 72 hrs measured after 4 hrs by MTT assay. Type of test: functional, cell-based. Summed up:
as §1

Test [5] relates to MCF7. In words: Antiproliferation activity against human MCF7 cells assessed as reduction in cell viability incubated for 72 hrs by MTT assay. The note with it: MCF7, 72 h. Format: functional, cell-based. Summed up: as §1
For test [6], the system named is A549. The experiment in a line: Antiproliferation activity against human A549 cells assessed as reduction in cell viability incubated for 72 hrs by MTT assay. Type of test: functional, cell-based. To be noted: A549, 72 h. Summed up: as §1
Test [7] concerns U-251. In words: Antiproliferation activity against human U251 cells assessed as reduction in cell viability incubated for 72 hrs by MTT assay. Type of test: functional, cell-based. The note with it: U-251, 72 h. Summed up: as §1
Test [8] relates to AN3-CA. In words: Antiproliferation activity against human AN3CA cells assessed as reduction in cell viability incubated for 72 hr by MTT assay. Type of test: functional, cell-based. Summed up:
as §1

In test [9] the test system is HeLa. The experiment in a line: Antiproliferation activity against human HeLa cells assessed as reduction in cell viability incubated for 72 hrs by MTT assay. Format: functional, cell-based. Summed up: as §1

With `O=C(Nc1ccc(Cl)c(-c2nnc3c(Cl)cccn23)c1)c1c(F)cccc1Cl`, the IC50 was more than 100 µM in test [1]; more than 10 µM in [2]; 57.6 µM in test [3]; more than 100 µM in test [4]; more than 100 µM in test [5]; 72.3 µM in [6]. The half-maximal inhibitory concentration (IC50) in test [7], in [8] and in [9] was more than 100 µM in each case.
`O=C(Nc1ccc(Cl)c(-c2nnc3c(Cl)cccn23)c1)c1ccccn1`: the IC50 in test [1] was more than 100 µM; in [2], 1.08 µM; in test [3] it was more than 100 µM; in test [4], 92 µM; in test [5], 96.4 µM; in test [6] it was more than 100 µM. For the same molecule, the IC50 in test [7] was 79 µM; in test [8] it was more than 100 µM; in test [9], 75.5 µM.
For the molecule `Cc1cc(Cl)ccc1C(=O)Nc1ccc(Cl)c(-c2nnc3c(Cl)cccn23)c1`, the IC50 was more than 100 µM in test [1]; more than 10 µM in test [2]; 34.3 µM in [3]; more than 100 µM in test [4]; more than 100 µM in test [5]; more than 100 µM in [6]. Besides, the IC50 in [7], in test [8] and in test [9] was more than 100 µM in each case.
In the case of `O=C(Nc1ccc(Cl)c(-c2nnc3c(Cl)cccn23)c1)c1ccc(F)cc1Cl`, the IC50 was more than 100 µM in test [1]; 8.22 µM in test [2]; more than 100 µM in test [3]; 75 µM in test [4]; more than 100 µM in [5]; more than 100 µM in [6]. Besides, the IC50 in test [7], in [8] and in [9] was more than 100 µM throughout.
Take `CS(=O)(=O)c1ccc(C(=O)Nc2ccc(Cl)c(-c3nnc4c(Cl)cccn34)c2)cc1`: the IC50 was more than 100 µM in test [1]; 1.77 µM in test [2]; more than 100 µM in test [3]; more than 100 µM in test [4]; 94.2 µM in test [5]; more than 100 µM in test [6]. Besides, the IC50 in test [7], in [8] and in [9] was more than 100 µM in each case.
As for `O=C(Nc1ccc(Cl)c(-c2nnc3c(Cl)cccn23)c1)c1ccccc1`, the concentration for half-maximal inhibition (IC50) was more than 100 µM in test [1]; 0.77 µM in test [2]; more than 100 µM in test [3]; 58.2 µM in test [4]; more than 100 µM in [5]; 76.9 µM in test [6]. The IC50 is 73.5 µM in [7], 67.6 µM in test [8] and more than 100 µM in test [9].
With `CS(=O)(=O)c1ccc(C(=O)Nc2ccc(Cl)c(-c3nnc4c(Cl)cccn34)c2)c(Cl)c1`, the IC50 in [1] was more than 100 µM; in test [2] it was 4.27 µM; in test [3] it was more than 100 µM; in test [4], 37.2 µM; in test [5], more than 100 µM; in test [6], more than 100 µM. For the same molecule, the IC50 in test [7] was 44.6 µM; in test [8], more than 100 µM; in [9], more than 100 µM.
As to `O=C(Nc1ccc(Cl)c(-c2nnc3c(Cl)cccn23)c1)c1ccc(Cl)cc1`, the IC50 in test [1] is more than 100 µM; in [2], 2.73 µM; in test [3], more than 100 µM; in test [4] it was more than 100 µM; in [5] it was 58.4 µM; in test [6], 73.6 µM. Further, the IC50 in test [7], in [8] and in test [9] was more than 100 µM throughout.
Consider `O=C(Nc1ccc(Cl)c(-c2nnc3c(Cl)cccn23)c1)c1ccon1`, for which the IC50 in test [1] was more than 100 µM; in [2], more than 10 µM; in test [3], more than 100 µM; in [4] it was more than 100 µM; in test [5] it was more than 100 µM; in test [6], 42.7 µM. Besides, the IC50 in test [7], in test [8] and in test [9] was more than 100 µM throughout.
Regarding `O=C(Nc1ccc(Cl)c(-c2nnc3c(Cl)cccn23)c1)c1ccc(Cl)cc1Cl`, the IC50 is more than 100 µM in [1]; 0.285 µM in test [2]; 21.6 µM in [3]; more than 100 µM in [4]; 78.2 µM in test [5]; 61.3 µM in test [6]. Also, the IC50 is more than 100 µM in test [7], 84.8 µM in test [8] and more than 100 µM in test [9].
Turning to `O=C(Nc1ccc(Cl)c(-c2nnc3c(Cl)cccn23)c1)c1cccnc1`, the IC50 in test [1] is more than 100 µM; in test [2] it was more than 10 µM; in test [3], more than 100 µM; in [4], more than 100 µM; in test [5], more than 100 µM; in [6], more than 100 µM. In addition, the IC50 in [7], in test [8] and in test [9] was more than 100 µM in each case.
Turning to `CS(=O)(=O)c1cccc(C(=O)Nc2ccc(Cl)c(-c3nnc4c(Cl)cccn34)c2)c1`, the IC50 in test [1] is more than 100 µM; in test [2], 2.98 µM; in test [3] it was more than 100 µM; in test [4] it was more than 100 µM; in test [5] it was 88.9 µM; in [6] it was more than 100 µM. The figures for the IC50 in test [7], in test [8] and in test [9] were more than 100 µM, more than 100 µM and 86.4 µM, respectively.
Take `O=C(Nc1ccc(Cl)c(-c2nnc3c(Cl)cccn23)c1)c1ccc(C(F)(F)F)cc1Cl`: the IC50 in [1] is more than 100 µM; in test [2], 5.2 µM; in test [3] it was more than 100 µM; in test [4] it was more than 100 µM; in test [5], 81.6 µM; in test [6], more than 100 µM. For the same molecule, the IC50 in test [7], in test [8] and in test [9] was more than 100 µM each time.
Consider `O=C(Nc1ccc(Cl)c(-c2nnc3c(Cl)cccn23)c1)c1cccnc1Cl`, for which the IC50 in test [1] was more than 100 µM; in test [2], more than 10 µM; in test [3] it was more than 100 µM; in [4], 89.7 µM; in [5], more than 100 µM; in test [6] it was 35.8 µM. The figures for the IC50 in test [7], in test [8] and in test [9] were more than 100 µM, more than 100 µM and 87.5 µM, respectively.
Consider `O=C(Nc1ccc(Cl)c(-c2nnc3c(Cl)cccn23)c1)c1ccccc1Cl`, for which the IC50 in test [1] is 83.8 µM; in test [2], 0.727 µM; in test [3], more than 100 µM; in test [4], 59.9 µM; in [5], 92.2 µM; in test [6], more than 100 µM. The IC50 in test [7], in [8] and in test [9] was more than 100 µM in each case.
With `Cc1nc(C(=O)Nc2ccc(Cl)c(-c3nnc4c(Cl)cccn34)c2)cs1`, the IC50 in [1] is more than 100 µM; in test [2] it was more than 10 µM; in test [3], more than 100 µM; in test [4], more than 100 µM; in test [5] it was more than 100 µM; in [6] it was more than 100 µM. In addition, the IC50 in test [7] was 74.3 µM; in test [8], more than 100 µM; in [9], 79.8 µM.
